Results: ChEMBL document CHEMBL1145814, “Antiretroviral activity of semisynthetic derivatives of glycopeptide antibiotics” (J Med Chem, 2003)
≈ marks a conversion by molar mass, not a printed value. Where “and” joins values, the source holds several entries; their conditions need not be identical. Identical values can stand only once.

Columns and labels:
[1] = organism: Mus musculus; assay: Minimal inhibitory concentration required to cause a microscopic detectable alteration of C3H/3T3 embryo murine fibroblast cell morphology; type: functional
How it was run: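 Uninfected C3H/3T3 murine embryo fibroblast cultures were exposed to test compound and checked microscopically for changes in cell morphology. The MIC is the concentration causing a microscopically detectable alteration of morphology.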

[2] = test system: CCRF-CEM; assay: Inhibitory concentration against proliferation of human T-lymphocytic (CEM) cells; type: functional, cell-based
How it was run: (§1)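 (5–7.5) × 10^4 cells per well were incubated with test compound at 37 °C in a humidified CO2 atmosphere. L1210 murine leukemia cells grew for 48 h, and CEM and Molt4/clone 8 human lymphocytes grew for 72 h. Cells were then counted with a Coulter counter. IC50 is the concentration inhibiting proliferation by 50%.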

[3] = test system: Human immunodeficiency virus 2; assay: Concentration required to protect human T-lymphocytic cells against the cytopathogenicity of HIV-2; type: functional, organism-based
[4] = test system: Human immunodeficiency virus 1; assay: Effective concentration of compound required to protect human T-lymphocytic cells against the cytopathogenicity of HIV-1; type: functional, organism-based
[5] = test system: L1210; assay: Inhibitory concentration of compound against proliferation of murine lukemia cells L1210 was determined; type: functional, cell-based; details: Mus musculus; how it was run: as §1
[6] = test system: MOLT-4; assay: Inhibitory concentration of compound against proliferation of human T-lymphocytic cells MOLT-4/C8 was determined; type: functional, cell-based; how it was run: as §1
[7] = organism: Mus musculus; assay: Effective concentration of compound required to protect C3H/3T3 embryo murine fibroblasts against the MSV induced transformation; type: functional, organism-based; details: Mus musculus, C3H/3T3
How it was run: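 Monolayer murine embryo fibroblast C3H/3T3 cultures were infected with Moloney murine sarcoma virus at 75 focus-forming units and cultured with test compound. Transformation was examined microscopically on day 6 postinfection. EC50 is the concentration protecting cells against MSV-induced transformation by 50%.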

SMILES | MIC [1] [µM] | IC50 ([2]; Homo sapiens, CCRF-CEM) [µM] | EC50 ([3]; Human immunodeficiency virus 2) [µM] | EC50 ([4]; Human immunodeficiency virus 1) [µM] | IC50 [5] [µM] | IC50 [6] [µM] | EC50 [7] [µM] | IC50 ([2]; ccrf-cem) [µM] | EC50 [3] | EC50 [4] [µM]
CNC(=O)[C@@H]1NC(=O)C2NC(=O)C(NC(=O)C3NC(=O)C(CC(N)=O)NC(=O)C(N)C(O)c4ccc(c(Cl)c4)Oc4cc3cc(c4O)Oc3ccc(cc3)C2O)c2ccc(O)c(c2)-c2c1cc(O)c(CNC1C3CC4CC(C3)CC1C4)c2O (some centres not stated) | > 100 | > 250 | 20 | 13 | > 250 | > 250 | 14 |  |  | 
NC1C(=O)NC2Cc3ccc(c(Cl)c3)Oc3cc4cc(c3O)Oc3ccc(cc3Cl)C(O)C3NC(=O)C(NC(=O)C4NC(=O)C(NC2=O)c2cc(O)cc(c2)Oc2cc1ccc2O)c1ccc(O)c(c1)-c1c(cc(O)c(CNC2C4CC5CC(C4)CC2C5)c1O)[C@H](C(=O)NC1C2CC4CC(C2)CC1C4)NC3=O (some centres not stated) | > 20 | > 250 | 3.5 | 2.5 | 202 | > 250 | 2 |  |  | 
CNC(=O)[C@@H]1NC(=O)C2NC(=O)C(NC(=O)C3NC(=O)C4NC(=O)C(Cc5ccc(c(Cl)c5)Oc5cc3cc(c5O)Oc3ccc(cc3Cl)C2O)NC(=O)C(N)c2ccc(O)c(c2)Oc2cc(O)cc4c2)c2ccc(O)c(c2)-c2c(O)cc(O)cc21 (some centres not stated) | > 100 | > 500 | 17 | 15 | > 500 | > 500 | > 20 |  |  | 
CC(=O)N[C@@H]1[C@H](OC2c3ccc(c(Cl)c3)Oc3cc4cc(c3O[C@@H]3O[C@@H](CO)[C@@H](O)[C@H](O)[C@@H]3NC(=O)CCCCCCC(C)C)Oc3ccc(cc3Cl)C(O)C3NC(=O)C(N)c5ccc(O)c(c5)Oc5cc(O)cc(c5)C(NC3=O)C(=O)NC4C(=O)NC3C(=O)NC2C(=O)N[C@@H](C(=O)O)c2cc(O)cc(O[C@H]4O[C@H](CO)[C@@H](O)[C@@H](O)[C@@H]4O)c2-c2cc3ccc2O)O[C@@H](CO)[C@@H](O)[C@@H]1O (some centres not stated) | > 100 | > 500 | 100 | 17 | > 500 | > 500 | > 100 |  |  | 
CCCCc1ccc(CNC2C(Oc3c4cc5cc3Oc3ccc(cc3Cl)C(O)C3NC(=O)C(NC(=O)C5NC(=O)C5NC(=O)C(Cc6ccc(cc6)O4)NC(=O)C(NC)c4ccc(O)c(c4)Oc4cc(O)c(Cl)c5c4)c4ccc(O)c(c4)-c4c(cc(O)c(CN5CCN(Cc6ccc(-c7ccccc7)cc6)CC5)c4O)[C@H](C(=O)NCCCN(C)C)NC3=O)OC(C(=O)NCCCN(C)C)C(O)C2O)cc1 (some centres not stated) | 20 (≈ 39.3 µg/mL) | 212 | 20 | 3.5 | 25 | 35 | > 4 |  |  | 
CN(C)CCCNC(=O)[C@@H]1NC(=O)C2NC(=O)C(NC(=O)C3NC(=O)C4NC(=O)C(Cc5ccc(c(Cl)c5)Oc5cc3cc(c5O)Oc3ccc(cc3Cl)C2O)NC(=O)C(N)c2ccc(O)c(c2)Oc2cc(O)cc4c2)c2ccc(O)c(c2)-c2c1cc(O)c(CNC1C3CC4CC(C3)CC1C4)c2O (some centres not stated) | 20 (≈ 28.9 µg/mL) | > 500 |  | 2.5 | > 500 | > 500 | 12 | > 250 | 8 µM and 22 µM | 4
CCCCc1ccc(CNC2C(Oc3c4cc5cc3Oc3ccc(cc3Cl)C(O)C3NC(=O)C(NC(=O)C5NC(=O)C5NC(=O)C(Cc6ccc(cc6)O4)NC(=O)C(NC)c4ccc(O)c(c4)Oc4cc(O)c(Cl)c5c4)c4ccc(O)c(c4)-c4c(O)cc(O)cc4[C@H](C(=O)NCCCN(C)C)NC3=O)OC(C(=O)NCCCN(C)C)C(O)C2O)cc1 (some centres not stated) | > 100 | > 250 | > 50 | 12 | 36 | 66 | > 20 |  |  | 
COC(=O)[C@@H]1NC(=O)C2NC(=O)C(NC(=O)C(NC(=O)OC(C)(C)C)c3cc(Oc4ccc(CC(NC(=O)OCc5ccccc5)C(=O)O)cc4Cl)c(O)c(c3)Oc3ccc(cc3Cl)C2O)c2ccc(O)c(c2)-c2c1cc(O)c(CNC1C3CC4CC(C3)CC1C4)c2O (some centres not stated) | > 100 | 240 | 11 | 17 | 95 | 122 | 26 |  |  | 
CNC1C(=O)NC2Cc3ccc(cc3)Oc3cc4cc(c3OC3OC(C(=O)O)C(O)C(O)C3N)Oc3ccc(cc3Cl)C(O)C3NC(=O)C(NC(=O)C4NC(=O)C(NC2=O)c2cc(cc(O)c2Cl)Oc2cc1ccc2O)c1ccc(O)c(c1)-c1c(O)cc(O)cc1[C@H](C(=O)O)NC3=O (some centres not stated) | > 100 | > 500 | > 250 | 115 | > 500 | > 500 | > 100 |  |  | 
CNC(CC(C)C)C(=O)NC1C(=O)NC(CC(N)=O)C(=O)NC2C(=O)NC3C(=O)NC(C(=O)N[C@@H](C(=O)O)c4cc(O)c(CN5CCN(Cc6ccc(-c7ccccc7)cc6)CC5)c(O)c4-c4cc3ccc4O)C(O)c3ccc(cc3)Oc3cc2cc(c3O)Oc2ccc(cc2Cl)C1O (some centres not stated) | > 100 | > 500 | 12 | 5.5 | 250 | > 500 | 13 |  |  | 
